We go through 16 compounds from ChEMBL document CHEMBL1152481, “Synthesis of 2-(4-substitutedmethylpiperazin-1-yl)-N-(3,4-dihydro-3-oxo-2H-benzo[b][1,4]oxazin-7-yl)acetamides and their positive inotropic evaluation” (2009).

Active and inactive are the calls of the source. No cut-off for these calls is given here.

The species named for test [1] is Oryctolagus cuniculus. The test is described as follows: Negative inotropic activity in perfused rabbit left atrium assessed as stroke volume at 10 uM. In kind it is functional, tissue-based. The note with it: Cardiac atrium. In short, it runs like this: (§1)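 Field-stimulated at a fixed 1.5 Hz, 60 min stabilization. Single dose, DMSO-dissolved and buffer-diluted, applied after a control circulation; 12-min circulations. Stroke volume read from the cannula water column at end diastole every 2 min, reported as mean % increase.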

The species named for test [2] is Oryctolagus cuniculus. The test is described as follows: Positive inotropic activity in perfused rabbit left atrium assessed as increase in stroke volume at 10 uM/L. The class given is functional, tissue-based. The note with it: Cardiac atrium, TDE = time-dependent effect. In short, it runs like this: as §1
Test [3] in a line: Chronotropic effect in perfused rabbit left atrium assessed as heart rate at 10 uM by electrocardiogram analysis (Rvb= 146.80 +/- 0.09 Hz). The class given is functional, Oryctolagus cuniculus, Cardiac atrium.
Test [4] is described as follows: Positive inotropic activity in perfused rabbit left atrium assessed as increase in stroke volume at 10 uM. The class given is functional, Oryctolagus cuniculus, Cardiac atrium. In short, it runs like this:
as §1

Test [5] is described as follows: Chronotropic effect in perfused rabbit left atrium assessed as heart rate at 10 uM by electrocardiogram analysis (Rvb= 152.20 +/- 0.42 Hz). In kind it is functional, Oryctolagus cuniculus, Cardiac atrium.

Turning to `O=C(CN1CCN(Cc2ccc(Cl)cc2)CC1)Nc1ccc2c(c1)OCC(=O)N2`, in test [1], the outcome was Active.
Regarding `O=C(CN1CCN(Cc2ccccc2F)CC1)Nc1ccc2c(c1)OCC(=O)N2`, the results for the Activity result in test [2], in test [3] and in test [4] were “tde”, 139.1 Hz and 4.29%, respectively.
For `O=C(CN1CCN(Cc2ccccc2)CC1)Nc1ccc2c(c1)OCC(=O)N2`, in test [1], the outcome was Active.
Regarding `O=C(CN1CCN(Cc2cccc(Cl)c2)CC1)Nc1ccc2c(c1)OCC(=O)N2`, the result in test [1] was Active.
Regarding `O=C(CN1CCN(Cc2ccccc2Br)CC1)Nc1ccc2c(c1)OCC(=O)N2`, in test [4], the Activity was found to be 1.43%.
As to `COc1ccc(COc2ccc3cc(CN4CCN(CC(=O)Nc5ccc6c(c5)OCC(=O)N6)CC4)ccc3c2)cc1`, in test [1], the result was Active.
Regarding `O=C(CN1CCN(Cc2ccc3cc(OCc4cccc(Cl)c4)ccc3c2)CC1)Nc1ccc2c(c1)OCC(=O)N2`, in test [1], the result was Active.
Same read-out and setting: then `O=C(CN1CCN(Cc2ccc3c(c2)OCO3)CC1)Nc1ccc2c(c1)OCC(=O)N2`, with “Active”.
Take `Cc1ccc(CN2CCN(CC(=O)Nc3ccc4c(c3)OCC(=O)N4)CC2)cc1`: the Activity entry in test [2] was “tde”; in test [4] it was 5.09%; in test [5] it was 142.2 Hz.
Take `O=C(CN1CCN(Cc2c(Cl)cccc2Cl)CC1)Nc1ccc2c(c1)OCC(=O)N2`: in test [1], the outcome was Active.
On the same count and under the same terms, the entry for `Cc1ccc(COc2ccc3cc(CN4CCN(CC(=O)Nc5ccc6c(c5)OCC(=O)N6)CC4)ccc3c2)cc1` is “Active”; for `O=C(CN1CCN(Cc2ccc(F)cc2)CC1)Nc1ccc2c(c1)OCC(=O)N2` it is “Active”; for `COc1ccc(CN2CCN(CC(=O)Nc3ccc4c(c3)OCC(=O)N4)CC2)cc1` it is “Active”.
On to `COc1cccc(CN2CCN(CC(=O)Nc3ccc4c(c3)OCC(=O)N4)CC2)c1`, for which, in test [4], the Activity worked out at 3.23%.
In the case of `Cc1[nH]c(=O)c(C#N)cc1-c1ccncc1` [MILRINONE], the Activity in test [4] is listed as 1.67%.
Consider `O=C(CN1CCN(Cc2ccc3cc(OCc4ccccc4)ccc3c2)CC1)Nc1ccc2c(c1)OCC(=O)N2`, for which the outcome in test [1] was Active.
